Here are results for one compound from PMC12480952 (Nature Communications, 2025).

The subject of this assay is FLAG-tagged, full-length WT BCL-2. As to the kind of experiment: Streptavidin pull-down from HEK 293T lysate, FLAG-BCL-2 WT, anti-FLAG western. In kind it is binding, human. Particulars: biotinylated BAD SAHB 4.2 1 μM, 300 μg lysate, overnight 4 °C. The procedure, abridged:
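HEK 293T cells (DMEM, 10% FBS, penicillin/streptomycin, 2 mM glutamine; mycoplasma-free) were transfected at 70% confluence with 3 μg of plasmid encoding N-FLAG full-length BCL-2 (aa 1–239) and lysed after 24 h in CHAPS buffer. Lysate (300 μg) took 1 μM biotinylated test peptide ± competitor (0.1, 1.0, 10 μM), overnight, 4 °C. Streptavidin agarose capture followed (2 h, room temperature), then PBS and 1% NP-40 washes, LDS elution and anti-FLAG western; three independent repeats.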

`CC1(C)CCC(CN2CCN(c3ccc(C(=O)NS(=O)(=O)c4ccc(NCC5CCOCC5)c([N+](=O)[O-])c4)c(Oc4cnc5[nH]ccc5c4)c3)CC2)=C(c2ccc(Cl)cc2)C1` [venetoclax]: the “displacement of biotin-BAD SAHB 4.2 from FLAG-BCL-2 WT” value by setting is: (venetoclax 1 μM) “near complete dissociation”; (venetoclax 10 μM) “complete dissociation”.
